The results in this text go back to paper PMC12120886 (Plant Biotechnology Journal, 2025).

Each structure is given as a SMILES string.

Usually Km stands for the substrate concentration at which the rate is half of its maximum.

The subject of assay [1] is LcTPS3. Kind of assay: malachite green phosphate-release assay, Michaelis-Menten fit. As to conditions: 5 mM MgCl2, 50 mM MOPS pH 7.0 (optimum printed as pH 7.5), 35 °C, FPP 0-25 μM. The assay is classed as biochemical, Liriodendron chinense. In outline: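 Recombinant His-tagged enzyme was expressed from pET-28a(+) in E. coli BL21(DE3) pLysS, induced with 1 mM IPTG at 16 °C for 16 h, and bead-purified. FPP (0–25 μM) was reacted with 5 mM MgCl2 in 50 mM MOPS pH 7.0 at 35 °C for 15 min. Phosphatase-released phosphate was read by malachite green at 620 nm. Km came from a Michaelis–Menten fit of initial velocity versus [FPP].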

Assay [2] has as its target T1, STpGMAS (Tanacetum parthenium, UniProt F8UL80).
T1 sequence (F8UL80 1-559): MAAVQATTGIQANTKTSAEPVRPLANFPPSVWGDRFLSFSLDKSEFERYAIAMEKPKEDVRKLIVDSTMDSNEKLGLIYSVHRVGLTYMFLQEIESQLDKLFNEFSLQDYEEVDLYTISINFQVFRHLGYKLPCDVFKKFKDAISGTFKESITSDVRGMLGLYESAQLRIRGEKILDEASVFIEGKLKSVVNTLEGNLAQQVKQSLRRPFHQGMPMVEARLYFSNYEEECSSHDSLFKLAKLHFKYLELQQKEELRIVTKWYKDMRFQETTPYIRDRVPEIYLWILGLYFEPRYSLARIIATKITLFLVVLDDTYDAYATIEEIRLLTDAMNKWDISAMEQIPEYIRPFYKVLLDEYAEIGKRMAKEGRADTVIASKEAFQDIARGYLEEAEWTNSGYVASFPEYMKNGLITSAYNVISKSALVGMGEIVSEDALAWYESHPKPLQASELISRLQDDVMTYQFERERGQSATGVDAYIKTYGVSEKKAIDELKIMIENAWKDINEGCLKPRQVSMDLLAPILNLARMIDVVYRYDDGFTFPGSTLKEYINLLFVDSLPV
Kind of assay: GC-MS of germacrene A from yeast expressing the synthase with ERG20. The assay is classed as cell-based. The note with it: S. cerevisiae JCR27, endogenous FPP.

Assay [3] has as its target T2, LsLTC2 (Lactuca sativa, UniProt Q8S3A5).
T2 sequence (Q8S3A5 1-557): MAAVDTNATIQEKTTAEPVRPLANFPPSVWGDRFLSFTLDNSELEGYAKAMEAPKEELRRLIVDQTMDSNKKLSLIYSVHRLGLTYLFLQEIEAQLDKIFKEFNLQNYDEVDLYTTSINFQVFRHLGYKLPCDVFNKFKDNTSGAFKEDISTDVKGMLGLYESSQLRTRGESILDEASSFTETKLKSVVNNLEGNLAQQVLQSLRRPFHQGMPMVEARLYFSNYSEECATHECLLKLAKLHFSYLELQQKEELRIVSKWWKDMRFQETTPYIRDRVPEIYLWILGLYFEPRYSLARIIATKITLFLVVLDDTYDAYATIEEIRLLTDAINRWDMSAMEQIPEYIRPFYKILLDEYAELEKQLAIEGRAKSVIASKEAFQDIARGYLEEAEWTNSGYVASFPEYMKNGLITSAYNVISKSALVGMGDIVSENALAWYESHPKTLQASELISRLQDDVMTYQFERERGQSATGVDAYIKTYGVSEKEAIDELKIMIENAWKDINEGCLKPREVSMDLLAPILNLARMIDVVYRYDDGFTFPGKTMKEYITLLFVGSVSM
Described as above. It counts as cell-based. The note with it: S. cerevisiae JCR27, endogenous FPP.

As to `CC(C)=CCC/C(C)=C/CC/C(C)=C/COP(=O)(O)OP(=O)(O)O` [FPP], in assay [1], the Km came to 17.7 ± 0.47 µM. Also, the “GC-MS of germacrene A from yeast expressing the synthase with ERG20” value in assay [2] is “co‐expressed LcTPS3, NPGAS, LsLTC2 and STpGMAS with a yeast–derived farnesyl diphosphate synthase (EGR20)”; in assay [3], “co‐expressed LcTPS3, NPGAS, LsLTC2 and STpGMAS with a yeast–derived farnesyl diphosphate synthase (EGR20)”.
